# Screening data: PubChem, several laboratories
# Calb biofilm kill: clotrimazole potentiators killing C. albicans biofilm, primary screen, 4-compound mixtures; C. albicans biofilm persisters + clotrimazole, fluorescence viability; primary screen in compound mixtures of four per well; actives 0.02% (n = 120,000); inhibition, % at 7.6 µM; AID 1242, 2008;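 active = inhibition above 30.3% in the primary screen of four-compound pools, then above 30% when the compound was retested; inconclusive = passed the primary limit but could not be retested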;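 note: compounds exposed to preformed 24 h biofilms for 48 h; 0% = untreated biofilm control and 100% = clotrimazole plus chlorhexidine kill blank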
#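 Assay system: C. albicans biofilms / Medium: RPMI/MOPS medium, pH 7.0 / Schedule: biofilm formation 24 h, compound exposure 48 h, 37 °C / Measured by: Alamar Blue fluorescence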
# ROMK primary: ROMK potassium channel modulators, primary screen, cell-based, thallium flux, MLSMR library. ATP-sensitive inward rectifier potassium channel 1 (Homo sapiens), P48048. Tet-inducible ROMK, thallium flux fluorescence; actives lie on both sides. B-score at 10 µM. actives 2% (n = 130,000). AID 1918, 2009;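 active = signal ratio slope over the read window, or its plate-corrected B-score, at least 3 SD from the plate mean, either direction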;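 note: B-score of the F/F0 ratio slope over 7 to 12 s after thallium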
# Target sequence (P48048 whole entry, looked up): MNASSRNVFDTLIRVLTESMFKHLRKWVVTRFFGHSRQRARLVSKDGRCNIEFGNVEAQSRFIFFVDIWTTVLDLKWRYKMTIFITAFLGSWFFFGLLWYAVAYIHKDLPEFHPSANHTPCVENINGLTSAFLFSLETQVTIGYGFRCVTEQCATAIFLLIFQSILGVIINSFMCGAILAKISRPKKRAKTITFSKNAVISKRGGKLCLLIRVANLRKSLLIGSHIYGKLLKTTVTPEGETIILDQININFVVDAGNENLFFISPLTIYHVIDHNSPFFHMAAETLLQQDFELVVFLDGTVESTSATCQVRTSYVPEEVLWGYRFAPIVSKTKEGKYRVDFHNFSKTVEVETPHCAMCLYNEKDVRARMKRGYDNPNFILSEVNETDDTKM
# ROMK retest: ROMK channel modulator hit retest, confirmation, cell-based, thallium flux, duplicate, resupplied hits; fluorescence ratio; hits give low values; normalized thallium flux (F/F0 slope) at 10 µM; actives 54% (n = 3,000); shares compounds with ROMK primary;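 active = Flux at 10 µM at least 3 SD below or above vehicle control mean in one or both replicates; inconclusive = no clear call, values can overlap the other calls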
# * hit, by the source's call; u = inconclusive; x = no result given. Many of the other results were omitted from the sample, so hits are more common in it than they were.
SMILES,Calb biofilm kill,ROMK primary,ROMK retest
NC1=NC[C@@H](Cc2ccc(O)cc2)N1CCc1cc(C(F)(F)F)cc(C(F)(F)F)c1,17,x,x
COc1ccc(CCNC(=O)C(=O)Nc2ccc3c(c2)OCCO3)cc1OC,14,-0.21,x
O=C(Cn1cccc1)NCc1cccs1,x,1,x
Nc1nc(SCC(=O)c2cc3ccccc3o2)n[nH]1,14,-1,x
O=C(NCc1ccc(Cl)cc1)C1CCN(c2cnccn2)CC1,5,0.078,x
Cc1ccc(CN2CCN(/N=C/c3ccc(N(C)C)cc3)CC2)cc1,19,x,x
CCN(C1CCCCC1)S(=O)(=O)c1ccc(OC)c(C)c1,x,-3.4*,0.066*
COc1ccc(Cn2c(O)c(C=Nc3ccc(O)cc3)c3ccccc3c2=O)cc1,12,0.33,x
Cc1ccc(S(=O)(=O)NC(C)C(=O)Nc2cccc([N+](=O)[O-])c2)cc1 (stereo unspecified),11,-0.55,x
O=[N+]([O-])c1ccccc1/C=C/C=N/n1c(-c2ccccc2F)n[nH]c1=S,24,x,x
CCCCN(CC)c1nc(N)c2c(N)nc(OCC)cc2c1C#N,x,-0.94,x
CCOC(=O)c1nc2ccccc2c(C)c1C,12,x,x
COC(=O)COc1ccc(-n2cnnn2)cc1,5,1.1,x
COc1cc(OC)cc(C(=O)N2CCN(Cc3ccccc3C(F)(F)F)CC2)c1,x,-1.5,x
NC(=O)c1cccc(N=Cc2cc(Cl)cc(Cl)c2O)c1,18,1.3,x
COCCCN(Cc1ccco1)C(=O)Cn1ncc2c(=O)oc3ccc(C)cc3c21,18,-0.67,x
CCCOc1cc(N(CC)CC)ccc1/C=C(/C#N)c1nc2ccc(C)cc2[nH]1,x,-4.2*,0.039*
COC(=O)c1c(C)oc(C)c1S(=O)(=O)N1CCOCC1,8,x,x
COC(=O)c1c(NC(=O)CSc2nc3ccccc3c(=O)n2Cc2ccco2)sc(C)c1C,15,x,x
CC(C)c1nn2c(=O)cc(O)nc2s1,23,x,x
O=C(Cc1ccccc1)NCc1cccnc1,16,0.37,x
Cc1c(CCOC(=O)C23CC4CC(CC(C)(C4)C2)C3)sc[n+]1CC(=O)c1ccccc1,23,-5.9*,0.06*
CCCCNc1nc(N(C)c2ccccc2)nc(-n2ccnc2)n1,x,1.2,x
Cc1nnc2ccc(-c3cccc(NC(=O)c4ccc(Br)o4)c3)nn12,8,-0.35,x
N=c1c2c(-c3ccccc3)c(-c3ccccc3)oc2ncn1CCN1CCOCC1,x,-1.5,x
SMILES,Calb biofilm kill,ROMK primary,ROMK retest
CCC(=O)NC(=S)NNC(=O)c1ccccc1[N+](=O)[O-],5,0.056,x
O=C(N/N=C/c1ccccc1OC(F)F)NC1CCCCC1,16,x,x
CN(CC(=O)N1CCN(c2cccc(Cl)c2)CC1)S(=O)(=O)c1cccs1,x,-0.5,x
COc1ccc(C(=O)Nc2cc(C(C)=O)c(/C=C/N(C)C)oc2=O)cc1,x,x,0.037*
C=CCNC(=O)c1cc(Cl)ccn1,11,-0.055,x
CC(=O)N1CC=C2C(C#N)=C(N)C(C#N)(C#N)C(CCc3ccccc3)C2C1 (stereo unspecified),x,-2.7*,0.062*
CCOC(=O)c1c(C)[nH]c(C(=O)COC(=O)c2ccc(O)cc2O)c1C,8,x,0.078
C=CCNC(=O)CSc1n[nH]c(-c2cc(Cl)ccc2OC)n1,14,0.68,x
CC(C)NC(=O)/C(C#N)=C/c1cccc(NC(=O)c2ccccc2Cl)c1,5,x,x
CC(C)(C)c1ccc(NC(=S)NCc2cccnc2)cc1,10,-1.5*,0.073
COC(=O)c1c(NC(=O)CSc2ncnc3c2cnn3-c2ccccc2Cl)sc2c1CCCC2,6,0.054,x
COc1ccc(C(=O)NCCc2nnc(SCC(=O)Nc3ccccc3)n2C)cc1,x,1,x
COc1ccc(S(=O)(=O)NCC(c2cccnc2)N2CCN(c3ccccc3)CC2)cc1C (stereo unspecified),x,-0.092,x
COc1cc2cccc(OC)c(=O)c2c(O)c1OC,6,0.28,x
CCCCCCCCCCCCCCCC[n+]1cccc2ccccc21,4,x,x
C/C(=N/NC(=O)C1CCN(S(=O)(=O)c2ccc(C)cc2)CC1)c1cccc([N+](=O)[O-])c1,12,-2.5*,0.076
CC1CCCN(C(=O)c2cc(N3C(=O)C4C5CCC(C5)C4C3=O)ccc2Cl)C1 (stereo unspecified),8,-0.11,x
O=C(C1CCCN(S(=O)(=O)c2cccc3nsnc23)C1)N1CCc2ccccc21 (stereo unspecified),x,-1.4,x
O=C(O)CC(C(=O)N(c1ccccc1)c1ccccc1)N1CCOCC1 (stereo unspecified),x,0.55,x
CNc1ncnc2sc(-c3ccccc3)cc12,-11,-1,x
O=C(COc1ccc(Br)cc1CNC1CCCCC1)NCCc1ccccc1,5,-5.2*,0.048*
CC(c1ccco1)N(C(=O)c1ccccc1NS(=O)(=O)c1ccc(Cl)c([N+](=O)[O-])c1)c1ccccn1 (stereo unspecified),12,x,0.062*
Cc1ccc(C)c(Nc2ccc(C(=O)NCCc3ccccc3)cn2)c1,6,2.7*,0.082
COc1ccccc1C1CC(=O)NC(C)=C1C(=O)OC(C)C (stereo unspecified),6,0.43,x
Cc1ccc(CNc2oc(-c3cccs3)nc2C#N)cc1,x,-0.003,x
SMILES,Calb biofilm kill,ROMK primary,ROMK retest
Cc1nn2c3ccccc3n(Cc3ccccc3)c2nc1=O,-2,x,x
CC(NC(=O)COc1ccccc1)C(c1cccs1)N1CCCC1 (stereo unspecified),12,-0.9,x
COc1ccc(N(C(=O)c2ccc(Br)o2)C2C=CS(=O)(=O)C2)c(OC)c1 (stereo unspecified),18,1.9,x
COc1ccc(C(=O)/C(C#N)=N/Nc2ccccc2[N+](=O)[O-])cc1,7,3.8*,0.074
CC(=O)/C(=N\Nc1ccccc1)Sc1cccc2cccnc12,18,-0.08,x
N#Cc1nc(-c2cccc3ccccc23)oc1NCCN1CCCCC1,x,-3.4*,0.065*
CC1=Nc2ccccc2/C1=C\c1sc(Nc2ccc(C)cc2)nc1O,9,2*,0.095
N#CC1=C(N)Oc2cc(O)ccc2C1c1cccnc1 (stereo unspecified),12,-0.86,x
Cc1cc(Oc2ccc(=O)[nH]n2)nc(Cl)n1,18,x,x
COc1cc(C(C[N+](=O)[O-])c2c(-c3ccccc3)cc3ccccn23)cc(OC)c1OC (stereo unspecified),x,-1.4,x
COc1ccc(/C=C(\C#N)C(=O)OCC(=O)N2CC(C)OC(C)C2)cc1 (stereo unspecified),14,0.44,x
Cc1cc(C(=O)CN2C(=O)NC3(CCCc4ccccc43)C2=O)c(C)n1Cc1ccco1 (stereo unspecified),x,0.94,x
CNc1nc(C)c(C#N)cc1C(C)=O,x,0.21,x
Cc1cccc(-c2nc(CN3CCCC(C(=O)NC4CCCCCC4)C3)c(C)o2)c1 (stereo unspecified),x,-3.5*,0.062*
COc1ccc(CCN2C(=O)CC(Cc3ccc(C)cc3)C2=O)cc1OC (stereo unspecified),19,0.37,x
CCC1(CC)Nc2ccccc2C(=O)N1c1ccc(NC(C)=O)cc1,x,-0.13,x
